Laboratory results published in paper PMC3065020 (Journal of nuclear medicine : official publication, Society …, 2009).
Each block holds one compound with its values, some of them ahead of it.

Columns and labels:
[1] = target: Aβ plaques in AD brain sections (Homo sapiens, UniProt P05067); experiment: In vitro autoradiography of postmortem human brain sections; format: binding; conditions: tracer 0.3 nM, 1 h
Procedure, shortened: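 Frozen brains from AD and control subjects were cut into 20-µm sections. Sections were incubated for 1 h with 0.3 nM radiotracer in 40% ethanol. They were then washed twice for 2 min in saturated Li2CO3 in 40% ethanol, once for 2 min in 40% ethanol, and rinsed in water for 30 s. Dried sections were exposed to film for 12–18 h, and the images were digitized.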

In vivo biodistribution = experiment: In vivo biodistribution; parameters: species or system mouse; conditions: for Brain concentration at 2 min / Brain concentration at 60 min: intravenous; for Brain uptake at 2 min after injection / Brain uptake at 60 min after injection: intravenous tracer dose of the metabolite
Procedure, shortened: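 CD-1 mice (20–26 g, male and female) received 370 kBq (10 µCi) of radiotracer in 10% ethanol/90% saline with 0.5% ascorbic acid by tail vein. Mice were killed by cardiac puncture under isoflurane at 2, 60, 120 and 180 min, with 3 animals per time point. Organs were weighed and γ-counted, and percentage dose was calculated against diluted aliquots of the injectate. Separately prepared labelled metabolites were also tested in healthy mice.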

[2] = In vivo metabolism in mice
Procedure, shortened: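 Healthy mice received 370–555 MBq (10–15 mCi) of radiotracer by tail vein and were killed at 2, 10, 30 or 60 min. Plasma was separated by centrifugation (3,000 rpm, 2 min) and mixed with an equal volume of acetonitrile. After spinning at 5,000 rpm for 5 min, the supernatant was run on C18 HPLC (0.1% TFA water/acetonitrile gradient, 1 mL/min) with radioactivity detection. Metabolites were identified by LC/MS.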

[3] = Small-animal PET of monkey brain; format: in vivo, rhesus monkey
Procedure, shortened: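 A young adult female rhesus monkey (6.65 kg) was intubated and kept under isoflurane, with a hindlimb venous catheter. After a transmission scan, it received 173.9 MBq (4.7 mCi; 71,262 MBq/mmol) of radiotracer in 3 mL of 95% saline/5% ethanol as a 1-min bolus. Emission data were collected for 90 min, corrected for attenuation and scatter, and reconstructed by 3D MAP. Manual volumetric ROIs (striatum, thalamus, cortex, white matter), drawn on the summed 60–90-min image, gave time–activity curves.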

[4] = target: T1, Aβ aggregates in postmortem AD brain homogenates (Homo sapiens, UniProt P05067); experiment: Saturation binding of ^18F-AV-45 in postmortem AD brain homogenates
T1 sequence (P05067 672-713 limits assumed): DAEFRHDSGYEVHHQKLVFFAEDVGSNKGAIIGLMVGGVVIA
Procedure, shortened: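 Gray matter from frozen AD brains was homogenized in PBS, diluted to 50–100 mg/mL and stored at −80°C. Saturation binding was run on 4 different AD brain homogenates. Binding was analysed by Scatchard plot with nonlinear regression, and Bmax was expressed as fmol/mg protein.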

[5] = target: T1, Aβ aggregates in postmortem AD brain homogenates; format: binding
[6] = target: T1, Aβ aggregates in postmortem AD brain homogenates; experiment: Competitive binding assay against ^18F-AV-45 in postmortem AD brain homogenates; conditions: read-out: Inhibition constant (Ki) against binding of ^18F-AV-45 to Aβ aggregates, radioligand ^18F-AV-45, 2 h at 37°C

Chain of Aβ plaques in AD brain sections (P05067 672-713 limits assumed): as above

SMILES: CNc1ccc(/C=C/c2ccc(OCCOCCOCC[18F])nc2)cc1 [^18F-AV-45, (E)-4-(2-(6-(2-(2-(2-^18F-fluoroethoxy)ethoxy)ethoxy)pyridin-3-yl)vinyl)-N-methyl benzenamine]
Labeling of AD brain sections containing Aβ plaques (autoradiogram) ([1]; AD brain sections): highly dense labeling
Labeling of brain sections of control subjects (autoradiogram) ([1]; control subject brain sections): no specific labeling
Brain concentration at 2 min (In vivo biodistribution; female healthy mice, 2 min after administration (peak)): 6.23 %ID/g
Brain concentration at 60 min (In vivo biodistribution; female healthy mice): 1.84 %ID/g
Initial brain uptake of parent relative to either of its metabolites (In vivo biodistribution; healthy mice, initial uptake): 1.5 fold
Brain concentration at 2 min (In vivo biodistribution; male healthy mice, 2 min after administration): 7.33 %ID/g
Brain concentration at 60 min (In vivo biodistribution; male healthy mice): 1.88 %ID/g
Biologic T1/2 in mouse plasma ([2]; intravenous, estimated): less than 30 min
Parent remaining in plasma ([2]; mouse plasma, 30 min after intravenous injection): 30%
Specific binding or retention in healthy monkey brain ([3]; healthy rhesus monkey, no Aβ plaques): did not display any specific binding or prolonged retention in the brain
Time of peak activity in cortex ([3]; rhesus monkey, intravenous 173.9 MBq): 7 min
Injected dose localized in the brain at the peak ([3]; rhesus monkey, intravenous 173.9 MBq, estimated): about 4.4 % of the injected dose
Bmax (saturation binding), average ([4]; average of 4 different AD brain homogenates): 8,811 ± 1,643 fmol/mg protein
Bmax (saturation binding), representative example ([4]; representative AD brain homogenate, Figure 2): 7,215 fmol/mg of protein
Koff ([5]; dissociation from Aβ aggregates, AD brain homogenates): 0.00075 ± 0.0001 s⁻¹

SMILES: CC(=O)N(C)c1ccc(/C=C/c2ccc(OCCOCCOCC[18F])nc2)cc1 [^18F-AV-267]
Brain uptake at 2 min after injection (In vivo biodistribution; healthy mice): 3.3 %ID/g
Brain uptake at 60 min after injection (In vivo biodistribution; healthy mice): 1.8 %ID/g

SMILES: CNc1ccc(/C=C/c2ccc(OCCOCCOCCF)nc2)cc1 [^18F-AV-45, (E)-4-(2-(6-(2-(2-(2-^18F-fluoroethoxy)ethoxy)ethoxy)pyridin-3-yl)vinyl)-N-methyl benzenamine]
Kd ([5]; read-out: Kd = Koff/Kon, derived from kinetic measurement): 1.31 nM

Now from value to compound:

Ki [6]: 398 ± 45 nM
SMILES: CC(=O)N(C)c1ccc(/C=C/c2ccc(OCCOCCOCCF)nc2)cc1 [^18F-AV-267]

Brain uptake at 2 min after injection (In vivo biodistribution; healthy mice): 4.5 %ID/g
Brain uptake at 60 min after injection (In vivo biodistribution; healthy mice): 1.8 %ID/g
Metabolite share in plasma ([2]; mouse plasma, 30 min after intravenous injection of ^18F-AV-45): about 48%
SMILES: Nc1ccc(C=Cc2ccc(OCCOCCOCCF)nc2)cc1 [^18F-AV-160]
